From ChEMBL document CHEMBL1134769, “Potent and selective nonpeptide inhibitors of caspases 3 and 7” (J Med Chem, 2001)
Active and inactive are the calls of the source. The calls are words filed in the database; no cut-off is given here.

Legend:
Caspase-6 = target: T1, Caspase-6 (Homo sapiens, UniProt P55212); assay: Inhibitory activity against Caspase-6; conditions: read-out: Ki app
T1 sequence (P55212 whole entry): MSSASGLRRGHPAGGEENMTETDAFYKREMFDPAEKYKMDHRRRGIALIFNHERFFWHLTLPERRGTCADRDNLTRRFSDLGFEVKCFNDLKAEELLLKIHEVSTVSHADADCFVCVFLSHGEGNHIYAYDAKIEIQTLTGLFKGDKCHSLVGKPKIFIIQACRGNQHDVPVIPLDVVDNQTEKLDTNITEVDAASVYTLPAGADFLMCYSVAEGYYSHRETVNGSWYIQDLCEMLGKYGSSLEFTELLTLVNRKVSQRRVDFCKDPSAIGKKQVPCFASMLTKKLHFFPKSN
Outline: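 Recombinant full-length human caspase 6 (~10 units/assay) in 50 mM Tris-HCl pH 7.4 with 0.1% CHAPS, 1.5 mM MgCl2, 1 mM EDTA and 5 mM β-mercaptoethanol. Substrate 10 μM Ac-DEVD-AMC. AMC monitored at 360/460 nm, 30 °C, final DMSO 5%. Single-dose screen (typically 5–50 μM), then IC50 determination.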

Caspase-3 = target: T2, Caspase-3 (Homo sapiens, UniProt P42574); assay: Inhibitory activity against caspase-3; conditions: read-out: Ki app
T2 sequence (P42574 whole entry): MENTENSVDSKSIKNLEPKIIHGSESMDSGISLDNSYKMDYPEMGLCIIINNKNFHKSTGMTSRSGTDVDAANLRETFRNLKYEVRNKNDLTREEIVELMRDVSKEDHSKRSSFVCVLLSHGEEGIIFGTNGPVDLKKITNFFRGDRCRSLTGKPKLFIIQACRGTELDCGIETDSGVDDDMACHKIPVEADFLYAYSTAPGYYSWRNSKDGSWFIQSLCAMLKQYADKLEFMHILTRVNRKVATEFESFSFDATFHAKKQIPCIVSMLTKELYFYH
Outline: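 Recombinant full-length human caspase 3 or 7, ~10 units/assay (1 unit = 1 pmol AMC/min). Substrate 10 μM Ac-DEVD-AMC. AMC fluorescence at 360/460 nm, 30 °C, with 5% final DMSO. Single-dose screen (typically 5–50 μM), then IC50 curves; repeated IC50s had CVs typically <30%.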

Caspase-2 = target: T3, Caspase-2 (Homo sapiens, UniProt P42575); assay: Inhibitory activity against caspase-2; conditions: read-out: Ki app
T3 sequence (P42575 whole entry): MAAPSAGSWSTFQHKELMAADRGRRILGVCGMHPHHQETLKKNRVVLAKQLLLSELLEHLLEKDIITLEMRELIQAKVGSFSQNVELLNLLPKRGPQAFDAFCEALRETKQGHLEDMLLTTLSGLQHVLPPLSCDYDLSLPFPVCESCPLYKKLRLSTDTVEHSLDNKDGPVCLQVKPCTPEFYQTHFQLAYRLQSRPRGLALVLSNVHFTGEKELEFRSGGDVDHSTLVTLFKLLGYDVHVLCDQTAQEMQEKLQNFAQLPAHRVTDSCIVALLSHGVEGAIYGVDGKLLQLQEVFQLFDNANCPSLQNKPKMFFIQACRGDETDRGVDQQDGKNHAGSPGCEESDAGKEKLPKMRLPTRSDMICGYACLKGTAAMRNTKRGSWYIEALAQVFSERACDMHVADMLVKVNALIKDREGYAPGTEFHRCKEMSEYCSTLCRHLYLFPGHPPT
Outline: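 Recombinant full-length human caspase 2 (~10 units/assay) in 50 mM sodium acetate pH 6.2 with 10% glycerol, 0.25 mM EDTA and 5 mM β-mercaptoethanol. Substrate 25 μM Ac-VDVAD-AMC. Fluorescence at 360/460 nm, 30 °C, final DMSO 5%. Compounds screened at a single dose (typically 5–50 μM), then full IC50 curves where activity was seen.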

C20/A4 [1] = assay: In vitro inhibition of Chondrocyte cell line C20/A4 apoptosis at 10 uM of compound; Not active; format: functional, cell-based; conditions: Homo sapiens
Outline: (§1)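 Immortalized human chondrocyte line C20/A4 seeded at 20 000 cells/well overnight, then exposed 24 h to 4 μg/mL camptothecin with or without compound. Floating and adherent cells combined and lysed 30 min at 4 °C, then clarified at 14000g. Mono- and oligonucleosome DNA fragments measured by cell death ELISA; result expressed as % inhibition of apoptosis.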

C20/A4 [2] = assay: In vitro inhibition of Chondrocyte cell line C20/A4 apoptosis at 25 uM of compound; Not active; format: functional, cell-based; conditions: Homo sapiens; outline: as §1
C20/A4 [3] = assay: In vitro inhibition of Chondrocyte cell line C20/A4 apoptosis at 10 uM of compound; format: functional, Homo sapiens; outline: as §1

Ki (Caspase-6) [µM] | Ki (Caspase-3) [µM] | Ki (Caspase-2) [µM] | Structure (SMILES) | NA (C20/A4 [1]) | NA (C20/A4 [2]) | Inhibition (C20/A4 [3]) [%]
57 | 12 | 11 | CN(CC1CCCN1S(=O)(=O)c1ccc2c(c1)C(=O)C(=O)N2)c1ccccc1 (centres undefined) | inactive | inactive | –
7.5 | 0.019 | 6.5 | O=C1Nc2ccc(S(=O)(=O)N3CCC[C@H]3CNc3ccccc3)cc2C1=O | – | – | –
29 | 0.015 | 4.9 | O=C1Nc2ccc(S(=O)(=O)N3CCC[C@H]3COc3ccccc3)cc2C1=O | – | – | –
> 25 | 0.06 | > 25 | COC[C@@H]1CCCN1S(=O)(=O)c1ccc2c(c1)C(=O)C(=O)N2 | – | – | 44
> 5 | 0.0012 | 4 | O=C1C(=O)N(Cc2ccccc2)c2ccc(S(=O)(=O)N3CCC[C@H]3COc3ccccc3)cc21 | – | – | 48
